# Experimental data taken from ChEMBL document CHEMBL1275590, “Novel arylimidamides for treatment of visceral leishmaniasis” (Antimicrob Agents Chemother, 2010).
# Tests used:
# Mus musculus [1] = test: Hepatotoxicity in BALB/c mouse assessed as alkaline phosphatase level in serum at 10 mg/kg/day, iv administered for five days (Rvb= 134 U/L); type: toxicity, organism-based; design: route intravenous; conditions: in vivo
# Mus musculus [2] = test: Toxicity in BALB/c mouse assessed as gastric inflammation at 150 mg/kg/day, po; type: organism-based, Stomach; design: route oral; conditions: in vivo
# Mus musculus [3] = test: (§1) Volume of distribution in Swiss Webster mouse at 66 mg/kg, po by HPLC-MS/MS analysis; type: ADME, organism-based; design: dose 66 mg/kg, route oral; conditions: in vivo
# Outline: (§2)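 Male Swiss Webster mice (n = 3 per time point), single dose by oral gavage (sterile water solution) or tail-vein bolus i.v. (water diluted 1:1 with 2× saline, over ~10–20 s); dose volume 5 ml/kg. Terminal blood sampled from 5 min to 72 h postdose; plasma quantified by HPLC-MS/MS (positive-ion SRM). Noncompartmental analysis gave Cmax, Tmax, AUC0-∞, CL, Vss; bioavailability from p.o. versus i.v. exposure.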
# Mus musculus [4] = test: Toxicity in BALB/c mouse assessed as occurrence of tremor at 150 mg/kg/day, po administered for five days measured on day 4; type: organism-based; design: route oral; conditions: in vivo
# Outline: (§3)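 Female BALB/c mice (n = 5 per dose), dosed once daily for 5 consecutive days p.o. (20 ml/kg) or i.v. (10 ml/kg) with compound in sterile water, prepared fresh daily under yellow light. Vehicle controls n = 5 per route. Clinical observations, body weights, serum chemistry and hematology on day 6 before necropsy; histopathology of formalin-fixed tissues. Chemistry analysed by one-way ANOVA with Dunnett's posttest.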
# Mus musculus [5] = test: Toxicity in BALB/c mouse assessed as occurrence of hemorrhage at 150 mg/kg/day, po; type: organism-based; design: route oral; conditions: in vivo; outline: as §3
# [6] = AUC (0 to infinity) in Swiss Webster mouse at 4.9 mg/kg, iv by HPLC-MS/MS analysis; type: ADME, organism-based; design: time infinity, dose 4.9 mg/kg, route intravenous; conditions: plasma
# Outline: (§4)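 Male Swiss Webster mice, n = 3 per time point. For i.v., the compound was dissolved in sterile water, diluted 1:1 with 2× saline, and given as a tail-vein bolus over ~10–20 s. For p.o., it was given by gavage in sterile water. Dose volume was 5 ml/kg. Terminal plasma was taken from 5 min to 72 h and measured by HPLC-MS/MS (calibration 2.5–10,000 nM). Parameters came from noncompartmental analysis.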
# [7] = Tmax in Swiss Webster mouse at 1 mg/kg, iv by HPLC-MS/MS analysis; type: ADME, organism-based; design: dose 1 mg/kg, route intravenous; conditions: in vivo; outline: as §2
# Mus musculus [8] = test: Renal toxicity in BALB/c mouse assessed as blood urea nitrogen level in serum at 10 mg/kg/day, iv administered for five days (Rvb= 20 mg/dl); type: organism-based; design: route intravenous; conditions: in vivo; outline: as §3
# Mus musculus [9] = test: Toxicity in BALB/c mouse assessed as ruffled fur at 50 mg/kg/day, ip administered for five days; type: organism-based; design: route intraperitoneal; conditions: in vivo
# Mus musculus [10] = test: Toxicity in BALB/c mouse assessed as hyperactivity at 150 mg/kg/day, po administered for five days measured on day 5; type: organism-based; design: route oral; conditions: in vivo; outline: as §3
# Mus musculus [11] = test: Renal toxicity in BALB/c mouse assessed as phosphorus level in serum at 10 mg/kg/day, iv administered for five days ((Rvb= 6.1 mg/dl); type: organism-based; design: route intravenous; conditions: in vivo; outline: as §3
# [12] = Half life in Swiss Webster mouse at 131 mg/kg, po by HPLC-MS/MS analysis; type: ADME, organism-based; design: dose 131 mg/kg, route oral; conditions: in vivo; outline: as §4
# Mus musculus [13] = test: Hepatotoxicity in BALB/c mouse assessed as ALT level in serum at 10 mg/kg/day, iv administered for five days (Rvb= 34 U/L); type: toxicity, organism-based; design: route intravenous; conditions: in vivo
# [14] = Half life in Swiss Webster mouse at 16.5 mg/kg, po by HPLC-MS/MS analysis; type: ADME, organism-based; design: dose 16.5 mg/kg, route oral; conditions: in vivo; outline: as §4
# [15] = Half life in Swiss Webster mouse at 66 mg/kg, po by HPLC-MS/MS analysis; type: ADME, organism-based; design: dose 66 mg/kg, route oral; conditions: in vivo; outline: as §4
# [16] = Induction of mutagenicity in Salmonella serovar Typhimurium TA 100 assessed as number of revertant colonies at 5 ug by Ames assay; type: toxicity, Salmonella enterica subsp. enterica serovar Typhimurium; conditions: in vivo
# Outline: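 Plate incorporation method with TA100, with and without Aroclor 1254-induced rat liver S9 (10% vol/vol). Compound dissolved in sterile water, serially diluted; plates scored for revertant count and background lawn versus controls. Mutagen if mean revertants at least 2-fold over mean solvent control. Positive controls: 2-nitrofluorene and sodium azide without S9, 2-aminoanthracene with S9; water and DMSO vehicles.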
# [17] = as §1; type: ADME, organism-based; design: dose 66 mg/kg, route oral; conditions: Swiss Webster, in vivo; outline: as §2
# [18] = Induction of mutagenicity in Salmonella serovar Typhimurium TA 98 assessed as number of revertant colonies at 100 ug by Ames assay in presence of Aroclor 1254-induced rat liver S9 metabolic activation system; type: toxicity, subcellular, Salmonella enterica subsp. enterica serovar Typhimurium
# Outline: (§5)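 Ames plate incorporation with S. Typhimurium TA98 and TA100, with or without Aroclor 1254-induced rat liver S9 (10% vol/vol). Compound was dissolved in sterile water and serially diluted to 1–500 μg/plate. Positive controls were 2-nitrofluorene and sodium azide without S9, and 2-aminoanthracene with S9; sterile water and DMSO served as vehicles. Revertant colonies and background lawn were scored. A mutagen was defined as a mean revertant count at least 2-fold over solvent control. Single experiment.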
# [19] = Induction of mutagenicity in Salmonella serovar Typhimurium TA 98 assessed as number of revertant colonies at 100 ug by Ames assay; type: toxicity, Salmonella enterica subsp. enterica serovar Typhimurium; conditions: in vivo; outline: as §5
# [20] = Induction of mutagenicity in Salmonella serovar Typhimurium TA 100 assessed as number of revertant colonies at 10 ug by Ames assay; type: toxicity, Salmonella enterica subsp. enterica serovar Typhimurium; conditions: in vivo; outline: as §5
# [21] = Drug level in Swiss Webster mouse spleen at 5 mg/kg, iv after 2 hrs by HPLC/UV analysis; conditions: read-out: Drug uptake
# [22] = Tmax in Swiss Webster mouse at 70 mg/kg, po by HPLC-MS/MS analysis; type: ADME, organism-based; design: dose 70 mg/kg, route oral; conditions: in vivo; outline: as §2
# Leishmania donovani [23] = test: Antileishmanial activity against Leishmania donovani WR378 infected in golden Syrian hamster assessed as reduction in liver parasitemia at 30 mg/kg/day, po administered for five days; type: functional; conditions: 120 h
# Outline: (§6)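 11-day golden hamster VL model adapted from an 8-day method, using L. donovani WR378 metacyclic promastigotes. Dosing was oral, once daily for 5 days. Animals were euthanized on day 11 post-infection. Liver, spleen and femoral bone marrow (flushed with Schneider's medium) were harvested.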
# [24] = Drug level in Swiss Webster mouse kidney at 70 mg/kg, po after 2 hrs by HPLC/UV analysis; conditions: read-out: Drug uptake
# Leishmania donovani [25] = test: Antileishmanial activity against Leishmania donovani WR378 infected in golden Syrian hamster assessed as reduction in spleen parasitemia at 100 mg/kg/day, po administered for five days; type: functional; conditions: 120 h; outline: as §6
# Mus musculus [26] = test: Volume of distribution in Swiss Webster mouse at 70 mg/kg, po by HPLC-MS/MS analysis; type: ADME, organism-based; design: dose 70 mg/kg, route oral; conditions: in vivo
# Outline: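 Male Swiss Webster mice (n = 3 per time point) got a single oral gavage dose in sterile water, 5 ml/kg. The 5 mM formulation was a clear solution; the 20 and 40 mM formulations were gelatinous. Terminal blood was collected from 5 min to 72 h postdose, and plasma was analysed by HPLC-MS/MS. Volume of distribution came from noncompartmental analysis.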
# Mus musculus [27] = test: Hepatotoxicity in BALB/c mouse assessed as AST level in serum at 100 mg/kg/day, po administered for five days (Rvb= 70 U/L); type: toxicity, organism-based; design: route oral; conditions: in vivo
# [28] = Induction of mutagenicity in Salmonella serovar Typhimurium TA 98 assessed as number of revertant colonies at 5 ug by Ames assay; type: toxicity, Salmonella enterica subsp. enterica serovar Typhimurium; conditions: in vivo; outline: as §5
smiles,measurement,setting,value
CCOc1cc(NC(=N)c2ccccn2)ccc1-c1ccc(-c2ccc(NC(=N)c3ccccn3)cc2OCC)o1,Activity,Mus musculus [1],118 U/L
same,Activity,Mus musculus [2],Toxic
same,Vd,Mus musculus [3],71 L/kg
same,Activity,Mus musculus [4],Toxic
same,Activity,Mus musculus [5],Toxic
same,AUC(0-inf),[6],4.5 µM·h
same,Tmax,[7],5 min
same,Activity,Mus musculus [8],24 mg/dL
same,Activity,Mus musculus [9],Toxic
same,Activity,Mus musculus [10],Toxic
same,Activity,Mus musculus [11],8.1 mg/dL
same,half-life,[12],32 h
same,Activity,Mus musculus [13],40 U/L
same,half-life,[14],24 h
same,half-life,[15],30 h
CC(C)Oc1cc(NC(=N)c2ccccn2)ccc1-c1ccc(-c2ccc(NC(=N)c3ccccn3)cc2OC(C)C)o1,Activity,[16],145
same,Tmax,[17],4.98 min
same,Activity,[18],38
same,Activity,[19],34
same,Activity,[20],148
same,concentration at 2 h,[21],13.5 µM
same,Tmax,[22],1 h
same,inhibition in vivo at 30 mg/kg/day,Leishmania donovani [23],75%
same,concentration at 2 h,[24],30.3 µM
same,inhibition in vivo at 100 mg/kg/day,Leishmania donovani [25],79%
same,Vd,Mus musculus [26],54 L/kg
same,Activity,Mus musculus [27],68 U/L
same,Activity,[28],29
